Measured values gathered from unrelated publications.
Each line is one published result; the experiments were not run side by side.
Observed: cell growth or viability

With `O=C(Nc1ccc(Cl)cc1)Nc1cccc(-c2cn(Cc3ccc(Br)cc3)nn2)c1` the viability was 128% (PC-9; CCK-8; 50 µM, 72 h).
`O=C1CCC(N2C(=O)c3cccc4c(Cc5cnn(C6CCN(C(=O)C7(O)CCC7)CC6)c5)ccc2c34)C(=O)N1` (centres unmarked) has an IC50 of 7e-06 µM (NCI-H929).
The IC50 of `N.N.[Cl][Pt][Cl]` is reported as 43.8 µM (SK-OV-3; MTT; 72 h).
With `N.N.[Cl][Pt][Cl]` the IC50 was 8.2 µM (HCT-116; MTT; 72 h).
The IC50 of `O=C1[O][Pt]2([NH][C@@H]3CCCC[C@H]3[NH]2)[O]C1=O` is reported as 0.8 µM (HCT-116; MTT).
For `N.N.[Cl][Pt][Cl]`, the IC50 was 13.3 µM (HCT-116; MTT; 48 h).
`Fc1ccc2c(-c3nc(Cc4ccccc4)cs3)nn(Cc3ccc(Cl)cc3Cl)c2c1` has an IC50 of 67.6 µM (HCT-116; 48 h).
`N.N.[Cl][Pt][Cl]` has an IC50 of 255 µM (HCT-116; MTT; 24 h).
`N.N.[Cl][Pt][Cl]` gave an inhibition of 100% (WSUDLCL2; ATP luminescence; 10 µM, 72 h).
`S=P1(C2CCCCC2)CCCCC1` gave an IC50 of over 100 µM (HCT-116; MTT; 72 h).
`C#CCn1c(C(=O)/C=C/c2ccc(F)cc2)nc2ccccc21` has an IC50 of 6.51 µM (HCT-116; LDH; 48 h).
